Test results taken from ChEMBL document CHEMBL4145681, “Discovery of Novel Aminotetralines and Aminochromanes as Selective and Competitive Glycine Transporter 1 (GlyT1) Inhibitors” (J Med Chem, 2018).
The source made the active and inactive calls. The calls are words filed in the database; no cut-off is given here.

Assays:
[1] = Clearance in rat liver microsomes at 0.5 uM incubated up to 30 mins in presence of NADPH by LC-MS/MS method; format: ADME, microsome; conditions: read-out: CLH
[2] = Efflux ratio in MDCK2-MDR1 cells at 1 uM incubated fro 1 hr by LC-MS/MS method; format: ADME, cell-based, Canis lupus familiaris; conditions: dog, MDCK-MDR1
[3] = target: T1, Sodium- and chloride-dependent glycine transporter 1 (Homo sapiens, UniProt P48067); experiment: Displacement of [3H]N-Methyl-SSR504734 from human GlyT1c expressed in cell membranes incubated for 1 hr by liquid scintillation spectrometry
T1 sequence (P48067 whole entry): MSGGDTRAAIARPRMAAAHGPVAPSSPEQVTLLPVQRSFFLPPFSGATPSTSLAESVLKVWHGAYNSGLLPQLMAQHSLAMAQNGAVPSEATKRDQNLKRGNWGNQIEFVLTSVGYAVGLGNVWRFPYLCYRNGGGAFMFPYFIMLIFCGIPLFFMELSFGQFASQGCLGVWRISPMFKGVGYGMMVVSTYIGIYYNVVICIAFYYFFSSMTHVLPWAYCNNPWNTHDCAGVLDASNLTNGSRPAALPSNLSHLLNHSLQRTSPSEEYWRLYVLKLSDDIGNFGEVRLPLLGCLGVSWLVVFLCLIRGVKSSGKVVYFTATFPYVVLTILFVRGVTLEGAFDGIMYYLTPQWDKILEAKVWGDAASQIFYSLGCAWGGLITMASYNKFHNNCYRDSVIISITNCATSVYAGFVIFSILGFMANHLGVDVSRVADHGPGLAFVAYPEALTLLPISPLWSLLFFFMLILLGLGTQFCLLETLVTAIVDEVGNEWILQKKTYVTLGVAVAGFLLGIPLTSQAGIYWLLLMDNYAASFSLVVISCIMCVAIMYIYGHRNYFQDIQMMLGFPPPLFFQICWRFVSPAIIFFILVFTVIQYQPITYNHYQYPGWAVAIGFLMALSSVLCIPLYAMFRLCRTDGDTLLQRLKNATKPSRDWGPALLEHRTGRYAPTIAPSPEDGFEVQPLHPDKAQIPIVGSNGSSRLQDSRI

[4] = Clearance in human liver microsomes at 0.5 uM incubated up to 30 mins in presence of NADPH by LC-MS/MS method; format: ADME, microsome; conditions: read-out: CLH
[5] = target: Voltage-gated inwardly rectifying potassium channel KCNH2 (Homo sapiens, UniProt Q12809); experiment: Inhibition of human ERG
Voltage-gated inwardly rectifying potassium channel KCNH2, sequence (Q12809 whole entry): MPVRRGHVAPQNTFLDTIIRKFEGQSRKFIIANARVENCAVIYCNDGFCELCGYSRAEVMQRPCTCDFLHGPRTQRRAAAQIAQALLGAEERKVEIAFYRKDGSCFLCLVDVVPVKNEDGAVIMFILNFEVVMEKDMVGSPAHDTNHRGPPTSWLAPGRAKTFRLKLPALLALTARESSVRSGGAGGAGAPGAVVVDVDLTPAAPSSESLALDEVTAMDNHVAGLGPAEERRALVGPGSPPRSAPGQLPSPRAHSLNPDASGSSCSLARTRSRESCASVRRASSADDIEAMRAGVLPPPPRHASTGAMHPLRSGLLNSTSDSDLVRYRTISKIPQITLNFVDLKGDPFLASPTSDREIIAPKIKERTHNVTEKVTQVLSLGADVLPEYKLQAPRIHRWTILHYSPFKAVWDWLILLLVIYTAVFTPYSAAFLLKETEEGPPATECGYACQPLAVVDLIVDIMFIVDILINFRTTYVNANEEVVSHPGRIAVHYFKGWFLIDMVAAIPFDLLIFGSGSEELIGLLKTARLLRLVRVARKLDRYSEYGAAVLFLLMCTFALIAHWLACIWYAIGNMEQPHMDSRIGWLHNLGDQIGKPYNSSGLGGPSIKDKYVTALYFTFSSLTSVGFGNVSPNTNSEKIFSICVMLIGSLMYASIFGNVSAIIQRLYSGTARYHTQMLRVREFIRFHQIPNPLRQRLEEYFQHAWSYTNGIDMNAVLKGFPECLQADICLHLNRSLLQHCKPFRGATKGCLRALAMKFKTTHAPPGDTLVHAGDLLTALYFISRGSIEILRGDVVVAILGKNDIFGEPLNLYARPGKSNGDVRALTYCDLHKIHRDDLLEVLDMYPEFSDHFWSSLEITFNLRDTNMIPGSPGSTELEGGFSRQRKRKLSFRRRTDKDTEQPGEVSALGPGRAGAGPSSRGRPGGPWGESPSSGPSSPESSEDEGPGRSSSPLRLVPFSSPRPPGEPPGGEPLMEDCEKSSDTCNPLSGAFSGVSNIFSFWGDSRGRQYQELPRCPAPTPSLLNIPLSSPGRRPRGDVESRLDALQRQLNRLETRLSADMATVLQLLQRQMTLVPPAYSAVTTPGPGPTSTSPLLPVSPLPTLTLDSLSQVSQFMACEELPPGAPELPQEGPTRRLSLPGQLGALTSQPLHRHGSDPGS

Mus musculus = experiment: In-vivo binding affinity to GlyT1 in mouse assessed as target occupancy in forebrains dosed intraperitoneally using [3H]N-methyl-SSR504734 as radioligand after 1 hr by liquid scintillation counting method; format: functional; conditions: ip
Method in brief: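 Mice dosed i.p. at several doses; forebrain homogenates then tested ex vivo for binding of a GlyT1 radioligand to give target occupancy, with ED50 for 50% occupancy estimated across the dose range.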

[6] = Oral bioavailability in Sprague-Dawley rat at measured after 8 to 24 hrs by LC-MS/MS method; format: ADME, organism-based; conditions: in vivo
[7] = target: T2, Sodium- and chloride-dependent glycine transporter 1 (Homo sapiens) (UniProt P48067); experiment: Competitive inhibition of GlyT1c (unknown origin) expressed in Xenopus laevis oocytes clamped at -60 mV assessed as reduction in glycine-induced membrane currents at 300 nM pre-treated with glycine for 1 min followed by compound dosing for 3 mins by two-electrode voltage clamp assay; format: cell-based
T2 sequence (whole entry): T1 sequence (P48067 whole entry)
Method in brief: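 Oocytes expressing GlyT1c were stimulated with 10 µM or 3000 µM glycine to evoke transporter current. Compound at 300 nM was added to the glycine solution, and % inhibition of the current was calculated. Mode of inhibition was judged by comparing inhibition at the two glycine levels. Data are mean ± SD, N>4 oocytes.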

Cytochrome P450 3A4 = Cytochrome P450 3A4 (Homo sapiens, UniProt P08684); experiment: Inhibition of CYP3A4 in human liver microsomes in presence of NADPH regeneration mixture using luciferin IPA-OH substrate by P450-Glo assay; format: ADME
Cytochrome P450 3A4, sequence (P08684 whole entry): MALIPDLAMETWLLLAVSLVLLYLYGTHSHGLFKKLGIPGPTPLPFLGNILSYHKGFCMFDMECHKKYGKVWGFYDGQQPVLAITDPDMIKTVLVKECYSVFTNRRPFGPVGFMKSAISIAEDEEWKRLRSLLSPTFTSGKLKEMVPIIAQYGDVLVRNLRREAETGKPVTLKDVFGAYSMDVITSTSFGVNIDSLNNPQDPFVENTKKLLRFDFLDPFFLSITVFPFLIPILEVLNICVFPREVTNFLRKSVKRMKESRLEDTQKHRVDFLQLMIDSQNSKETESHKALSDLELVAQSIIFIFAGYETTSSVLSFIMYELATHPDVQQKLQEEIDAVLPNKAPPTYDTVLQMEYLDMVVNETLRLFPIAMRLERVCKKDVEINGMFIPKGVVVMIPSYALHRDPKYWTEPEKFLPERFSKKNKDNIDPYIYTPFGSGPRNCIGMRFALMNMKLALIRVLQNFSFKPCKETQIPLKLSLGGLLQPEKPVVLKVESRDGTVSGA

[8] = Ratio of free drug level in brain to plasma of Sprague-Dawley rat at 2 mg/kg, ip measured after 8 to 24 hrs by LC-MS/MS method; format: ADME, organism-based
[9] = fCmax in Sprague-Dawley rat brain at 2 mg/kg, ip measured after 8 to 24 hrs by LC-MS/MS method; format: ADME, organism-based; conditions: in vivo
[10] = Oral bioavailability in dog; format: ADME, organism-based, Canis lupus familiaris; conditions: in vivo
[11] = Permeability in MDCK2-MDR1 cells at 1 uM incubated fro 1 hr by LC-MS/MS method; format: ADME, cell-based, Canis lupus familiaris; conditions: dog, MDCK-MDR1; read-out: permeability
[12] = Solubility in water; format: physicochemical

## Cn1cnc(S(=O)(=O)NCCOc2ccc3c(c2)[C@@H](Cc2ccccc2)[C@@H](NCC(F)(F)F)CC3)c1 (relative stereo)
[1]
  microsomal CLint at 0.5 µM: 125 µL/min/mg
[2]
  efflux ratio at 1 h, 1 µM: 1.4
[3]
  Ki: 69 nM
[4]
  microsomal CLint at 0.5 µM: 69 µL/min/mg

## O=S(=O)(CC1CC1)NCCOc1ccc2c(c1)[C@@H](Cc1ccccc1)[C@@H](N1CCC1)CO2 (relative stereo)
[1]
  microsomal CLint at 0.5 µM: 239 µL/min/mg
[3]
  Ki: 940 nM
[4]
  microsomal CLint at 0.5 µM: 940 µL/min/mg

## CCCCS(=O)(=O)NCCOc1ccc2c(c1)[C@@H](Cc1ccc(Cl)c(Cl)c1)[C@@H](N)CC2 (relative stereo)
[1]
  microsomal CLint at 0.5 µM: 35 µL/min/mg
[3]
  Ki: 136 nM
[4]
  microsomal CLint at 0.5 µM: 173 µL/min/mg

## O=S(=O)(CC1CC1)NC1CN(c2ccc3c(c2)[C@@H](Cc2ccccc2)[C@@H](N2CCC2)CO3)C1 (relative stereo)
[1]
  microsomal CLint at 0.5 µM: 130 µL/min/mg
[2]
  efflux ratio at 1 h, 1 µM: 1
[5]
  IC50: 11400 nM
[3]
  Ki: 18 nM
[4]
  microsomal CLint at 0.5 µM: < 23 µL/min/mg

## Cn1cnc(S(=O)(=O)NCCOc2ccc3c(c2)[C@@H](Cc2ccccc2Cl)[C@@H](N)CC3)c1 (relative stereo)
[3]
  Ki: 75 nM

## Cn1cnc(S(=O)(=O)NCCOc2ccc3c(c2)[C@@H](Cc2cc(F)cc(Cl)c2)[C@@H](N)CC3)c1 (relative stereo)
[3]
  Ki: 1.2 nM

## CCCS(=O)(=O)NCc1ccc2c(c1)[C@@H](Cc1ccccc1)[C@@H](NC)CC2 (relative stereo)
Mus musculus
  ED50: 2 mg/kg

## Oc1ccc2c(c1)C(C1(c3ccc(Cl)cc3)CCC1)NCC2 (stereo not drawn)
[6]
  bioavailability: < 1%
[1]
  microsomal CLint at 0.5 µM: 343 µL/min/mg
[7]
  inhibition: Active
Cytochrome P450 3A4
  IC50: > 10000 nM
[3]
  Ki: 124 nM
[4]
  microsomal CLint at 0.5 µM: 130 µL/min/mg

## CCCS(=O)(=O)NCCOc1ccc2c(c1)[C@@H](Cc1ccc(Cl)c(Cl)c1)[C@@H](N)CC2 (relative stereo)
[6]
  bioavailability: 31%
[8]
  Kp uu: 0.05
[1]
  microsomal CLint at 0.5 µM: 17 µL/min/mg
[7]
  inhibition: Active
Cytochrome P450 3A4
  IC50: > 10000 nM
[3]
  Ki: 35 nM
[4]
  microsomal CLint at 0.5 µM: 95 µL/min/mg

## Cn1cnc(S(=O)(=O)NCCOc2ccc3c(c2)[C@@H](Cc2cccc(C(F)(F)F)c2)[C@@H](N)CC3)c1 (relative stereo)
[3]
  Ki: 0.8 nM

## CCCS(=O)(=O)N[C@@H]1CCN(c2ccc3c(c2)[C@@H](Cc2ccccc2)[C@@H](N2CCC2)CC3)C1=O
[1]
  microsomal CLint at 0.5 µM: 33 µL/min/mg
[2]
  efflux ratio at 1 h, 1 µM: 1.6
[5]
  IC50: 4500 nM
[3]
  Ki: 28 nM
[4]
  microsomal CLint at 0.5 µM: < 23 µL/min/mg

## N[C@H]1CCc2ccc(OCCNS(=O)(=O)CC3CC3)cc2[C@H]1Cc1ccc(Cl)c(Cl)c1 (relative stereo)
Mus musculus
  ED50: 14 mg/kg
[1]
  microsomal CLint at 0.5 µM: 25 µL/min/mg
[3]
  Ki: 5.7 nM
[4]
  microsomal CLint at 0.5 µM: 92 µL/min/mg

## N[C@H]1CCc2ccc(OCCNS(=O)(=O)C3CCC3)cc2[C@H]1Cc1ccc(Cl)c(Cl)c1 (relative stereo)
[1]
  microsomal CLint at 0.5 µM: 49 µL/min/mg
[3]
  Ki: 32 nM
[4]
  microsomal CLint at 0.5 µM: 55 µL/min/mg

## O=S(=O)(CC1CC1)NCCOc1ccc2c(c1)[C@@H](Cc1ccccc1)[C@@H](N1CCC1)CC2
Mus musculus
  ED50: 0.5 mg/kg
[6]
  bioavailability: 8%
[8]
  Kp uu: 0.8
[1]
  microsomal CLint at 0.5 µM: 137 µL/min/mg
[2]
  efflux ratio at 1 h, 1 µM: 1.6
[9]
  fCmax: 9.9 nM
[5]
  IC50: 80 nM
[3]
  Ki: 2.6 nM
[4]
  microsomal CLint at 0.5 µM: 113 µL/min/mg

## CCCS(=O)(=O)NC1CN(c2ccc3c(c2)[C@@H](Cc2ccccc2)[C@@H](N2CCC2)CO3)C1 (relative stereo)
[1]
  microsomal CLint at 0.5 µM: 66 µL/min/mg
[2]
  efflux ratio at 1 h, 1 µM: 0.9
[3]
  Ki: 44 nM
[4]
  microsomal CLint at 0.5 µM: < 23 µL/min/mg

## CCCS(=O)(=O)NCCOc1ccc2c(c1)C(C1(c3ccc(Cl)cc3)CCC1)NCC2 (stereo not drawn)
[6]
  bioavailability: 7%
[8]
  Kp uu: 0.54
[1]
  microsomal CLint at 0.5 µM: 450 µL/min/mg
[7]
  inhibition: Active
Cytochrome P450 3A4
  IC50: 620 nM
[3]
  Ki: 3 nM
[4]
  microsomal CLint at 0.5 µM: 620 µL/min/mg

## Cn1cnc(S(=O)(=O)NCc2ccc3c(c2)[C@@H](Cc2ccccc2)[C@@H](N2CCC2)CC3)c1 (relative stereo)
Mus musculus
  ED50: 1.8 mg/kg
[6]
  bioavailability: 51%
[3]
  Ki: 3 nM
[10]
  bioavailability: 75%

## CCCS(=O)(=O)NC1CN(c2ccc3c(c2)[C@@H](Cc2ccccc2)[C@@H](N2CCC2)CC3)C1
[1]
  microsomal CLint at 0.5 µM: 42 µL/min/mg
[2]
  efflux ratio at 1 h, 1 µM: 1.4
[5]
  IC50: 6800 nM
[3]
  Ki: 2.6 nM
[4]
  microsomal CLint at 0.5 µM: < 23 µL/min/mg

## Cn1cnc(S(=O)(=O)NCCOc2ccc3c(c2)[C@@H](Cc2ccccc2)[C@@H](N2CCCC2)CC3)c1
Mus musculus
  ED50: 1.6 mg/kg
[6]
  bioavailability: 29%
[2]
  efflux ratio at 1 h, 1 µM: 7.2
[9]
  fCmax: 2 nM
[11]
  Papp at 1 h, 1 µM: 17 ×10⁻⁶ cm/s
[3]
  Ki: 1.2 nM
[10]
  bioavailability: 49%
[12]
  solubility: > 1000 µg/mL

## N[C@H]1CCc2ccc(OCCNS(=O)(=O)c3cccs3)cc2[C@H]1Cc1ccc(Cl)c(Cl)c1 (relative stereo)
[1]
  microsomal CLint at 0.5 µM: 95 µL/min/mg
[3]
  Ki: 163 nM
[4]
  microsomal CLint at 0.5 µM: 99 µL/min/mg

## Cn1cnc(S(=O)(=O)NCCOc2ccc3c(c2)[C@@H](Cc2ccc(Cl)c(Cl)c2)[C@@H](N)CC3)c1 (relative stereo)
Mus musculus
  ED50: > 20 mg/kg
[1]
  microsomal CLint at 0.5 µM: 10 µL/min/mg
[3]
  Ki: 2.6 nM
[4]
  microsomal CLint at 0.5 µM: 36 µL/min/mg

## Cn1cnc(S(=O)(=O)NCCOc2ccc3c(c2)[C@@H](Cc2ccccc2)[C@@H](N)CC3)c1 (relative stereo)
[3]
  Ki: 3.6 nM

## CS(=O)(=O)NCCOc1ccc2c(c1)[C@@H](Cc1ccc(Cl)c(Cl)c1)[C@@H](N)CC2 (relative stereo)
[1]
  microsomal CLint at 0.5 µM: 39 µL/min/mg
[3]
  Ki: 141 nM
[4]
  microsomal CLint at 0.5 µM: 25 µL/min/mg

## CCCS(=O)(=O)NCc1ccc2c(c1)[C@@H](Cc1ccccc1)[C@@H](N1CCC1)CC2 (relative stereo)
[1]
  microsomal CLint at 0.5 µM: 302 µL/min/mg
[4]
  microsomal CLint at 0.5 µM: 122 µL/min/mg

## Cn1cnc(S(=O)(=O)NCCOc2ccc3c(c2)[C@@H](Cc2ccc(Cl)cc2)[C@@H](N)CC3)c1 (relative stereo)
[3]
  Ki: 1.1 nM

## Cn1cnc(S(=O)(=O)NCCOc2ccc3c(c2)[C@@H](Cc2ccccc2)[C@@H](N2CCC2)CO3)c1
[1]
  microsomal CLint at 0.5 µM: 37 µL/min/mg
[2]
  efflux ratio at 1 h, 1 µM: 3.5
[3]
  Ki: 3.3 nM
[4]
  microsomal CLint at 0.5 µM: 277 µL/min/mg

## CN[C@H]1CCc2ccc(OCCNS(=O)(=O)CC3CC3)cc2[C@H]1Cc1ccccc1
Mus musculus
  ED50: 1.4 mg/kg
[6]
  bioavailability: 22%
[9]
  fCmax: 2.3 nM
[3]
  Ki: 1.2 nM

## Cn1cnc(S(=O)(=O)NCCOc2ccc3c(c2)[C@@H](Cc2cccc(Cl)c2)[C@@H](N)CC3)c1 (relative stereo)
Mus musculus
  ED50: 15 mg/kg
[3]
  Ki: 1.5 nM

## N[C@H]1CCc2ccc(OCCNS(=O)(=O)c3ccccc3)cc2[C@H]1Cc1ccc(Cl)c(Cl)c1
[1]
  microsomal CLint at 0.5 µM: 40 µL/min/mg
[3]
  Ki: 660 nM
[4]
  microsomal CLint at 0.5 µM: 78 µL/min/mg

## Cn1cc(S(=O)(=O)NCCOc2ccc3c(c2)[C@@H](Cc2ccc(Cl)c(Cl)c2)[C@@H](N)CC3)cn1 (relative stereo)
Mus musculus
  ED50: > 20 mg/kg
[1]
  microsomal CLint at 0.5 µM: 49 µL/min/mg
[9]
  fCmax: 0.2 nM
[3]
  Ki: 1.2 nM
[4]
  microsomal CLint at 0.5 µM: 44 µL/min/mg
